The text below walks through data of paper PMC4363178 (Biochemical and biophysical research communications, 2015).

What is called Kd is the equilibrium constant for the complex coming apart. A lower Kd goes with a tighter complex.

Assay [1] deals with T1, PDZ1 of mouse ZO2 (M-ZO2PDZ1) (Mus musculus, UniProt Q9Z0U1).
T1 sequence (Q9Z0U1 1-102): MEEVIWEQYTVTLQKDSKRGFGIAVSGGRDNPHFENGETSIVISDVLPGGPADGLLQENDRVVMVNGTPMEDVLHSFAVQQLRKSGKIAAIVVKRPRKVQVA
Briefly: NMR titration. Format: binding. Conditions: for Decrease of chemical shift change of R87 relative to wild-type Cln1-C: same concentration of wild-type Cln1-C, stated jointly for the two mutants. In a few lines: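 His-tag-cleaved mouse ZO2 PDZ1 from E. coli BL21(DE3), 15N-labelled in M9 medium, at 0.1 mM in pH 5.2 buffer (50mM phosphate, 50mM NaCl, 0.2mM EDTA). Unmodified peptides (>95% pure; 50 mM stock) were added stepwise up to 12:1 peptide:protein, with ≤10% total dilution. A 1H-15N HSQC was recorded at each point at 600 MHz and 298K. Composite shift = {[δHN]^2 + [0.17 δN]^2}^1/2.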

For assay [2], the target named is PDZ1 domain of mouse ZO2 (M-ZO2PDZ1) (mouse) (UniProt Q9Z0U1). Put plainly: NMR titration.

Peptide text beside a SMILES is read from it.

Chain of PDZ1 domain of mouse ZO2 (M-ZO2PDZ1) (mouse) (Q9Z0U1 1-104): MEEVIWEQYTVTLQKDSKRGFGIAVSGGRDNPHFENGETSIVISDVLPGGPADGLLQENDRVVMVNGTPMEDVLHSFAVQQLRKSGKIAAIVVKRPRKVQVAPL

Molecule `C[C@H](NC(=O)[C@H](Cc1ccc(O)cc1)NC(=O)[C@H](CC(=O)O)NC(=O)[C@H](CCCCN)NC(=O)CNC(=O)[C@H](CO)NC(=O)[C@H](CO)NC(=O)[C@@H]1CCCN1)C(=O)O` [Cln1-C-YA] (H-PSSGKDYA-OH) yielded a Kd in assay [1] of 500 ± 250 µM.
On the same count and under the same terms, the value for `CC[C@H](C)[C@H](N)C(=O)N[C@@H](CC(C)C)C(=O)N[C@@H](CCCNC(=N)N)C(=O)N[C@@H](CCCCN)C(=O)N[C@@H](CCCNC(=N)N)C(=O)N[C@@H](CCC(=O)O)C(=O)N[C@@H](Cc1ccc(O)cc1)C(=O)N[C@H](C(=O)O)C(C)C` [PMP22-YV] (H-ILRKREYV-OH) was 150 ± 50 µM.
PSSGKDAA [Cln1-C-AA]: the “Decrease of chemical shift change of R87 relative to wild-type Cln1-C” value in assay [1] stood at 22 fold.
On the same count and under the same terms, the value for PSSGKDVY [Cln1-C-VY] was 22 fold.
The molecule “mutant PMP22 C-terminal peptide PMP22-M1 (ILRKREYV)” registered a Kd in assay [2] of 150 µM.
